Activity calls are given as the source filed them. The rule behind the calls is not given here.
Target: not listed separately
Test: Inhibition of rat liver microsomal Steroid 5-alpha-reductase after 30 mins by scintillation counting
Details: not given
Method in brief: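 Rat liver microsomes containing both type 1 and type 2 5α-reductase. [³H]T and [³H]DHT spots were separated by TLC, cut out and extracted with ethyl acetate, then counted by liquid scintillation.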

Question: With `O=C(O[C@@H]1Cc2c(O)cc(O)cc2O[C@@H]1c1cc(O)c(O)c(O)c1)c1cc(O)c(O)c(O)c1` [EPIGALOCATECHIN GALLATE] as the compound, how does the IC50 read?
Answer: 6290 nM

Question: With `CC(C)=CCC/C(C)=C/C(=O)O[C@@H]1Cc2c(O)cc(O)cc2O[C@@H]1c1cc(O)c(O)c(O)c1` as the compound, how does the IC50 read?
Answer: 2240 nM

Question: Which IC50 does the source give for `CC1=C(/C=C/C(C)=C/C=C/C(C)=C/C(=O)O[C@@H]2Cc3c(O)cc(O)cc3O[C@@H]2c2cc(O)c(O)c(O)c2)C(C)(C)CCC1` here?
Answer: 760 nM

Question: With `CCCCCCCCCCCCCC(=O)O[C@@H]1Cc2c(O)cc(O)cc2O[C@@H]1c1cc(O)c(O)c(O)c1` as the compound, how does the IC50 read?
Answer: 600 nM

Question: With `CCCCCCCCCCCCCCCCCC(=O)O[C@@H]1Cc2c(O)cc(O)cc2O[C@@H]1c1cc(O)c(O)c(O)c1` as the compound, how does the IC50 read?
Answer: 730 nM

Question: With `O=C(O[C@@H]1Cc2c(O)cc(O)cc2O[C@@H]1c1cc(O)c(O)c(O)c1)c1ccc(Cl)cc1` as the compound, how does the IC50 read?
Answer: 1600 nM

Question: With `CCCCCCCC/C=C\CCCCCCCC(=O)O[C@@H]1Cc2c(O)cc(O)cc2O[C@@H]1c1cc(O)c(O)c(O)c1` as the compound, how does the IC50 read?
Answer: 740 nM

Question: Which IC50 does the source give for `Cc1ccc(C(=O)O[C@@H]2Cc3c(O)cc(O)cc3O[C@@H]2c2cc(O)c(O)c(O)c2)cc1` here?
Answer: 1320 nM

Question: For `CCCCCCCCCCCCCCCC(=O)O[C@@H]1Cc2c(O)cc(O)cc2O[C@@H]1c1cc(O)c(O)c(O)c1`, which IC50 is on record?
Answer: 530 nM

Question: With `CC/C=C\C/C=C\C/C=C\CCCCCCCC(=O)O[C@@H]1Cc2c(O)cc(O)cc2O[C@@H]1c1cc(O)c(O)c(O)c1` as the compound, how does the IC50 read?
Answer: 780 nM

Question: With `CC(C)(C)C1CCC(C(=O)O[C@@H]2Cc3c(O)cc(O)cc3O[C@@H]2c2cc(O)c(O)c(O)c2)CC1` (some centres not stated) as the compound, how does the IC50 read?
Answer: 1190 nM

Question: With `CCCCCCC/C=C/C(=O)O[C@@H]1Cc2c(O)cc(O)cc2O[C@@H]1c1cc(O)c(O)c(O)c1` as the compound, how does the IC50 read?
Answer: 2470 nM

Question: Which IC50 does the source give for `CCCCCCCCCC(=O)O[C@@H]1Cc2c(O)cc(O)cc2O[C@@H]1c1cc(O)c(O)c(O)c1` here?
Answer: 2940 nM

Question: For `CCCCCCCCCCCC(=O)O[C@@H]1Cc2c(O)cc(O)cc2O[C@@H]1c1cc(O)c(O)c(O)c1`, which IC50 is on record?
Answer: 770 nM

Question: Which IC50 does the source give for `CCCCCC/C=C\CCCCCCCC(=O)O[C@@H]1Cc2c(O)cc(O)cc2O[C@@H]1c1cc(O)c(O)c(O)c1` here?
Answer: 480 nM

System: PC-3
Test: Anticancer activity against human PC3 cells xenografted in sc dosed SCID mouse assessed as inhibition of tumor growth at 80 mg/kg, ip qd for 14 days
Format: functional
Details: PC-3, sc, 336 h
Method in brief: (§1)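 PC-3 xenografts in SCID mice; calipers tracked tumor volume once palpable, and dosing began at an average volume of ~50–100 mm³. Groups of 5 mice received one intraperitoneal dose daily for 14 days, formulated in 15% PEG 400, 5% EtOH and 80% H₂O, alongside a vehicle-only group. Tumor size and body weight were recorded every two days for 28 days; tumor size given as mean ± S.E.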

Question: Which inhibition in vivo at 80 mg/kg does the source give for `O=C(O[C@@H]1Cc2c(O)cc(O)cc2O[C@@H]1c1cc(O)c(O)c(O)c1)c1cc(O)c(O)c(O)c1` [EPIGALOCATECHIN GALLATE] here?
Answer: 32%

Species: Rattus norvegicus
Test: Inhibition of rat liver microsomal Steroid 5-alpha-reductase at 5 uM after 30 mins by scintillation counting
Details: not given
Method in brief: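 Rat liver microsomal 5α-reductase (types 1 and 2) was incubated with 35 nM [³H]testosterone, 1.0 mM NADPH, 1 mM DTT and 40 mM potassium phosphate pH 6.5. Steroids were separated by TLC and the spots extracted with ethyl acetate for scintillation counting. Percent inhibition was taken at a single fixed test concentration.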

Question: With `Cc1ccc(NC(=O)O[C@@H]2Cc3c(O)cc(O)cc3O[C@@H]2c2cc(O)c(O)c(O)c2)cc1` as the compound, how does the inhibition read?
Answer: 0.8%

Question: With `CC(C)=CC(=O)O[C@@H]1Cc2c(O)cc(O)cc2O[C@@H]1c1cc(O)c(O)c(O)c1` as the compound, how does the inhibition read?
Answer: 36%

Question: For `O=C(Nc1ccc(Cl)cc1)O[C@@H]1Cc2c(O)cc(O)cc2O[C@@H]1c1cc(O)c(O)c(O)c1`, which inhibition is on record?
Answer: 19.1%

Question: With `COc1cc(OC)c2c(c1)O[C@H](c1cc(OC)c(OC)c(OC)c1)[C@H](OC(=O)c1cc(OC)c(OC)c(OC)c1)C2` as the compound, how does the inhibition read?
Answer: 8.4%

Question: Which inhibition does the source give for `CCCCCC(=O)O[C@@H]1Cc2c(O)cc(O)cc2O[C@@H]1c1cc(O)c(O)c(O)c1` here?
Answer: 46%

Question: Which inhibition does the source give for `C#CCCCC(=O)O[C@@H]1Cc2c(O)cc(O)cc2O[C@@H]1c1cc(O)c(O)c(O)c1` here?
Answer: 48.8%

Question: Which inhibition does the source give for `CCCCCCCC(=O)O[C@@H]1Cc2c(O)cc(O)cc2O[C@@H]1c1cc(O)c(O)c(O)c1` here?
Answer: 49.3%

Question: For `O=C(Nc1ccc2ccccc2c1)O[C@@H]1Cc2c(O)cc(O)cc2O[C@@H]1c1cc(O)c(O)c(O)c1`, which inhibition is on record?
Answer: 28.7%

Question: For `CCCCCCCCCCCCCCCCCCCCCC(=O)O[C@@H]1Cc2c(O)cc(O)cc2O[C@@H]1c1cc(O)c(O)c(O)c1`, which inhibition is on record?
Answer: 28.3%

Question: For `CCCC(=O)O[C@@H]1Cc2c(O)cc(O)cc2O[C@@H]1c1cc(O)c(O)c(O)c1`, which inhibition is on record?
Answer: 35%

Question: Which inhibition does the source give for `CC(=O)O[C@@H]1Cc2c(O)cc(O)cc2O[C@@H]1c1cc(O)c(O)c(O)c1` here?
Answer: 3%

Question: For `CCCCCCCCCCCCCCCCCCCC(=O)O[C@@H]1Cc2c(O)cc(O)cc2O[C@@H]1c1cc(O)c(O)c(O)c1`, which inhibition is on record?
Answer: 47.9%

Question: For `CC(=O)Oc1cc(OC(C)=O)c2c(c1)O[C@H](c1cc(OC(C)=O)c(OC(C)=O)c(OC(C)=O)c1)[C@H](OC(=O)c1cc(OC(C)=O)c(OC(C)=O)c(OC(C)=O)c1)C2`, which inhibition is on record?
Answer: 0.5%

Question: For `C/C=C(\C)C(=O)O[C@@H]1Cc2c(O)cc(O)cc2O[C@@H]1c1cc(O)c(O)c(O)c1`, which inhibition is on record?
Answer: 29.1%

System: PC-3
Test: Anticancer activity against human PC3 cells xenografted in sc dosed SCID mouse assessed as inhibition of tumor growth at 20 mg/kg, ip qd for 14 days
Format: functional
Details: not given
Method in brief: as §1

Question: Which inhibition does the source give for `O=C(O[C@@H]1Cc2c(O)cc(O)cc2O[C@@H]1c1cc(O)c(O)c(O)c1)c1cc(O)c(O)c(O)c1` [EPIGALOCATECHIN GALLATE] here?
Answer: inactive

Same assay, conditions: PC-3, sc, 336 h, route subcutaneous

Question: Which inhibition in vivo at 20 mg/kg does the source give for `CCCCCC/C=C\CCCCCCCC(=O)O[C@@H]1Cc2c(O)cc(O)cc2O[C@@H]1c1cc(O)c(O)c(O)c1` here?
Answer: 38%
